# Measurements of several laboratories.
# Compare with care: the assays were run in different laboratories.
# Adora2a: Adenosine receptor A2a (Adora2a, Rattus norvegicus, UniProt P30543)
# Sterol carrier protein 2: Sterol carrier protein 2 (Aedes aegypti, UniProt Q86PR3)
SMILES,target,test,setting,measurement,value
C=CN1CCCn2c1nc1c2c(=O)n(C)c(=O)n1C,Adora2a,"ligand displacement, radioligand",cell membranes,Ki,> 25000 nM
O=C1/C(=C/c2ccco2)CCC/C1=C\c1ccco1,Sterol carrier protein 2,"ligand displacement, fluorescence",,EC50,62900 nM
CCCCCCCCCCCCCCCC(=O)OC[C@H](COP(=O)(O)OC1[C@H](O)[C@H](O)C(OP(=O)(O)O)[C@H](O)[C@H]1O)OC(=O)CCCCCCCCCCCCCCC (some centres unmarked),"SHC-transforming protein 1 (Homo sapiens, UniProt P29353)","binding, fluorescence",,Kd,4100 nM
Cc1cnc(-c2ccc(-c3ccc(NC(=O)Nc4c(F)cc(F)cc4F)cc3F)c3c2C(=O)NC3)[nH]1,"BDNF/NT-3 growth factors receptor (NTRK2, Homo sapiens, UniProt Q16620)","binding, competition with immobilised ligand",,Kd,4.5 nM
O=C(/C=C/c1ccc(O)cc1)/C=C/c1ccc(O)cc1,Sterol carrier protein 2,"ligand displacement, fluorescence",,EC50,2380 nM
CCCS(=O)(=O)Nc1ccc(F)c(C(=O)c2c[nH]c3ncc(-c4ccc(Cl)cc4)cc23)c1F,"Mitogen-activated protein kinase kinase kinase 20, non-phosphorylated (MAP3K20, Homo sapiens, UniProt Q9NYL2)","binding, ITC",,Kd,29 nM
CN1CCN(c2ccc(Nc3ncc4cc(C#N)c(=O)n(C5CCCC5)c4n3)cc2)CC1,"Calcium/calmodulin-dependent protein kinase type II subunit delta (CAMK2D, Homo sapiens, UniProt Q13557)","enzyme activity, inhibitor",,IC50,1600 nM
N[C@@H](CCC(=O)O)C(=O)O,"Metabotropic glutamate receptor 4 (Grm4, Rattus norvegicus, UniProt P31423)","ion flux, agonist",,EC50,7900 nM
Cc1cc(Nc2cc3ncccc3c(N[C@@H]3C[C@H]4CC[C@@H](C3)N4CCC#N)n2)n[nH]1,"Mitogen-activated protein kinase kinase kinase 9 (MAP3K9, Homo sapiens, UniProt P80192)","binding, competition with immobilised ligand",,Kd,54 nM
CCCCCC(C)N1CCCn2c1nc1c2c(=O)n(C)c(=O)n1C (centres unmarked),Adora2a,"ligand displacement, radioligand",cell membranes,Ki,2380 nM
CCCN1CCN(c2ccc(-c3cncc(Cl)c3N3CCC4(CCNC4=O)CC3)cc2)CC1,"E3 ubiquitin-protein ligase NEDD4 (Homo sapiens, UniProt P46934)",cell-free assay,lysate,Kd,18400 nM
